Experimental data from ChEMBL document CHEMBL1212734, “In vitro pharmacodynamics of levofloxacin and other aerosolized antibiotics under multiple conditions relevant to chronic pulmonary infection in cystic fibrosis” (2010).
Values after ≈ are worked out from the molar mass of the structure shown.

Key:
Type in all cases: functional
Pseudomonas aeruginosa [1] = assay: Antibacterial activity against Pseudomonas aeruginosa PA1022 assessed as time required for reduction of bacterial load to 3 log CFU/ml at 0.6 mg/ml up to 48 hrs by time-kill assay
In short: (§1)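 Overnight cultures were diluted and grown at 37°C to OD600 ≈0.3, then set at 5 × 10^5–1 × 10^6 CFU/ml in 10 ml CAMHB. Drug was added at 0.2, 0.6 or 2.0 mg/ml, and cultures were shaken at 37°C. Samples taken at 0, 0.5, 1, 2, 4, 8 and 24 h were washed twice in CAMHB, diluted in saline and plated on Mueller-Hinton agar. Plates were incubated up to 48 h before colony counting.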

Pseudomonas aeruginosa [2] = assay: Antibacterial activity against Pseudomonas aeruginosa PA861 assessed as time required for reduction of bacterial load to 3 log CFU/ml at 2 mg/ml up to 48 hrs by time-kill assay; in short: as §1
Pseudomonas aeruginosa [3] = assay: Antibacterial activity against Pseudomonas aeruginosa ATCC 27853 by broth dilution method
In short: (§2)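 Broth microdilution MIC per CLSI reference method; twofold serial dilutions in cation-adjusted Mueller-Hinton broth. […] Endpoint read by OD600 and confirmed visually.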

Pseudomonas aeruginosa [4] = assay: Antibacterial activity against Pseudomonas aeruginosa PA880 by broth dilution method; in short: as §2
Pseudomonas aeruginosa [5] = assay: Antibacterial activity against Pseudomonas aeruginosa PA1036 by broth dilution method; in short: as §2
Pseudomonas aeruginosa [6] = assay: Antibacterial activity against Pseudomonas aeruginosa PA1036 assessed as time required for reduction of bacterial load to 3 log CFU/ml at 0.6 mg/ml up to 48 hrs by time-kill assay; in short: as §1
Pseudomonas aeruginosa [7] = assay: Antibacterial activity against Pseudomonas aeruginosa PA1036 assessed as time required for reduction of bacterial load to 3 log CFU/ml at 0.2 mg/ml up to 48 hrs by time-kill assay; in short: as §1
Pseudomonas aeruginosa [8] = assay: Antibacterial activity against Pseudomonas aeruginosa PA5063 by broth dilution method; in short: as §2
Pseudomonas aeruginosa [9] = assay: Antibacterial activity against Pseudomonas aeruginosa PA1022 by broth dilution method
Pseudomonas aeruginosa [10] = assay: Antibacterial activity against Pseudomonas aeruginosa PA876 by broth dilution method; in short: as §2
Pseudomonas aeruginosa [11] = assay: Antibacterial activity against Pseudomonas aeruginosa PA5026 assessed as time required for reduction of bacterial load to 3 log CFU/ml at 0.2 mg/ml up to 48 hrs by time-kill assay; in short: as §1
Pseudomonas aeruginosa [12] = assay: Antibacterial activity against Pseudomonas aeruginosa PA5043 by broth dilution method; in short: as §2
Pseudomonas aeruginosa [13] = assay: Antibacterial activity against Pseudomonas aeruginosa PA1022 assessed as time required for reduction of bacterial load to 3 log CFU/ml at 2 mg/ml up to 48 hrs by time-kill assay; in short: as §1
Pseudomonas aeruginosa [14] = assay: Antibacterial activity against Pseudomonas aeruginosa PA1042 by broth dilution method; in short: as §2
Pseudomonas aeruginosa [15] = assay: Antibacterial activity against Pseudomonas aeruginosa PA880 assessed as time required for reduction of bacterial load to 3 log CFU/ml at 0.2 mg/ml up to 48 hrs by time-kill assay; in short: as §1
Pseudomonas aeruginosa [16] = assay: Antibacterial activity against Pseudomonas aeruginosa PA1054 assessed as time required for reduction of bacterial load to 3 log CFU/ml at 0.2 mg/ml up to 48 hrs by time-kill assay; in short: as §1
Pseudomonas aeruginosa [17] = assay: Antibacterial activity against Pseudomonas aeruginosa PA881 assessed as time required for reduction of bacterial load to 3 log CFU/ml at 0.2 mg/ml up to 48 hrs by time-kill assay; in short: as §1
Pseudomonas aeruginosa [18] = assay: Antibacterial activity against Pseudomonas aeruginosa PA1042 assessed as time required for reduction of bacterial load to 3 log CFU/ml at 0.6 mg/ml up to 48 hrs by time-kill assay; in short: as §1
Pseudomonas aeruginosa [19] = assay: Antibacterial activity against Pseudomonas aeruginosa PA1042 assessed as inhibition of biofilm formation by microtiter plate reader assay
In short: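 Biofilms of cystic fibrosis P. aeruginosa isolates were grown and tested by a previously described method. The endpoint was the biofilm inhibitory concentration, the drug level that prevents biofilm cell growth, compared against planktonic broth-microdilution MICs.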

Pseudomonas aeruginosa [20] = assay: Antibacterial activity against Pseudomonas aeruginosa PA861 assessed as time required for reduction of bacterial load to 3 log CFU/ml at 0.2 mg/ml up to 48 hrs by time-kill assay; in short: as §1
Pseudomonas aeruginosa [21] = assay: Antibacterial activity against Pseudomonas aeruginosa PA5043 assessed as time required for reduction of bacterial load to 3 log CFU/ml at 0.6 mg/ml up to 48 hrs by time-kill assay; in short: as §1
Pseudomonas aeruginosa [22] = assay: Antibacterial activity against Pseudomonas aeruginosa PA876 assessed as time required for reduction of bacterial load to 3 log CFU/ml at 0.2 mg/ml up to 48 hrs by time-kill assay; in short: as §1
Pseudomonas aeruginosa [23] = assay: Antibacterial activity against Pseudomonas aeruginosa PA5026 by broth dilution method; in short: as §2
Pseudomonas aeruginosa [24] = assay: Antibacterial activity against Pseudomonas aeruginosa PA5043 assessed as time required for reduction of bacterial load to 3 log CFU/ml at 2 mg/ml up to 48 hrs by time-kill assay; in short: as §1
Pseudomonas aeruginosa [25] = assay: Antibacterial activity against Pseudomonas aeruginosa PA1042 assessed as time required for reduction of bacterial load to 3 log CFU/ml at 2 mg/ml up to 48 hrs by time-kill assay; in short: as §1
Pseudomonas aeruginosa [26] = assay: Antibacterial activity against Pseudomonas aeruginosa PA880 assessed as time required for reduction of bacterial load to 3 log CFU/ml at 2 mg/ml up to 48 hrs by time-kill assay; in short: as §1
Pseudomonas aeruginosa [27] = assay: Antibacterial activity against Pseudomonas aeruginosa PA881 by broth dilution method; in short: as §2
Pseudomonas aeruginosa [28] = assay: Antibacterial activity against Pseudomonas aeruginosa PA876 assessed as time required for reduction of bacterial load to 3 log CFU/ml at 2 mg/ml up to 48 hrs by time-kill assay; in short: as §1
Staphylococcus aureus = assay: Antibacterial activity against methicillin-resistant Staphylococcus aureus by broth dilution method; in short: as §2
Burkholderia cepacia = assay: Antibacterial activity against Burkholderia cepacia clinical isolates by broth dilution method
Pseudomonas aeruginosa [29] = assay: Antibacterial activity against Pseudomonas aeruginosa PAM1032 overexpressing multidrug efflux pump MexAB-OprM by broth dilution method

`C[C@H]1[C@H](NC(=O)/C(=N\OC(C)(C)C(=O)O)c2csc(N)n2)C(=O)N1S(=O)(=O)O` [AZTREONAM] gave a Time (Pseudomonas aeruginosa [1]) greater than 24 h, a Time (Pseudomonas aeruginosa [2]) of 24 h and an MIC (Pseudomonas aeruginosa [3]) of 4 µg/mL (≈ 9.19 µM). For the same compound, the MIC (Pseudomonas aeruginosa [4]) was 0.5 µg/mL (≈ 1.15 µM), the MIC (Pseudomonas aeruginosa [5]) was 32 µg/mL (≈ 73.5 µM) and the Time (Pseudomonas aeruginosa [6]) was 24 h. The Time (Pseudomonas aeruginosa [7]) was greater than 24 h, the MIC (Pseudomonas aeruginosa [8]) was 8 µg/mL (≈ 18.4 µM) and the MIC (Pseudomonas aeruginosa [9]) was 16 µg/mL (≈ 36.7 µM). It also gave an MIC90 (Pseudomonas aeruginosa [10]) greater than 128 µg/mL, a Time (Pseudomonas aeruginosa [11]) greater than 24 h and an MIC (Pseudomonas aeruginosa [12]) of 1 µg/mL (≈ 2.3 µM). For the same compound, the Time (Pseudomonas aeruginosa [13]) was 24 h, the MIC (Pseudomonas aeruginosa [14]) was 0.5 µg/mL (≈ 1.15 µM) and the Time (Pseudomonas aeruginosa [15]) was 4 h. It also gave a Time (Pseudomonas aeruginosa [16]) of 24 h, a Time (Pseudomonas aeruginosa [17]) of 8 h and a Time (Pseudomonas aeruginosa [18]) of 4 h. It also gave a BBC (Pseudomonas aeruginosa [19]) greater than 8 µg/mL, a Time (Pseudomonas aeruginosa [20]) greater than 24 h and a Time (Pseudomonas aeruginosa [21]) of 2 h. The Time (Pseudomonas aeruginosa [22]) was greater than 24 h, the MIC (Pseudomonas aeruginosa [23]) was greater than 128 µg/mL and the Time (Pseudomonas aeruginosa [24]) was 2 h. The Time (Pseudomonas aeruginosa [25]) was 2 h, the Time (Pseudomonas aeruginosa [26]) was 4 h and the MIC50 (Pseudomonas aeruginosa [27]) was 2 µg/mL (≈ 4.59 µM). The Time (Pseudomonas aeruginosa [28]) was greater than 24 h, the MIC50 (Staphylococcus aureus) was greater than 512 µg/mL and the MIC90 (Staphylococcus aureus) was greater than 512 µg/mL.
For `C[C@H]1COc2c(N3CCN(C)CC3)c(F)cc3c(=O)c(C(=O)O)cn1c23.C[C@H]1COc2c(N3CCN(C)CC3)c(F)cc3c(=O)c(C(=O)O)cn1c23.O` [LEVOFLOXACIN], the Time (Pseudomonas aeruginosa [1]) was “<=0.5 hr”, the MIC50 (Burkholderia cepacia) was 4 µg/mL and the MIC90 (Burkholderia cepacia) was 32 µg/mL. For the same compound, the Time (Pseudomonas aeruginosa [2]) was “<=0.5 hr”, the MIC (Pseudomonas aeruginosa [5]) was 8 µg/mL and the Time (Pseudomonas aeruginosa [6]) was “<=0.5 hr”. For the same compound, the Time (Pseudomonas aeruginosa [7]) was “<=0.5 hr”, the MIC (Pseudomonas aeruginosa [8]) was 0.5 µg/mL and the MIC90 (Pseudomonas aeruginosa [10]) was 8 µg/mL. The Time (Pseudomonas aeruginosa [11]) was “<=0.5 hr”, the Time (Pseudomonas aeruginosa [13]) was “<=0.5 hr” and the Time (Pseudomonas aeruginosa [15]) was “<=0.5 hr”. The Time (Pseudomonas aeruginosa [16]) was “<=0.5 hr”, the Time (Pseudomonas aeruginosa [17]) was “<=0.5 hr” and the Time (Pseudomonas aeruginosa [18]) was “<=0.5 hr”. For the same compound, the BBC (Pseudomonas aeruginosa [19]) was 1 µg/mL, the Time (Pseudomonas aeruginosa [20]) was “<=0.5 hr” and the Time (Pseudomonas aeruginosa [21]) was “<=0.5 hr”. The Time (Pseudomonas aeruginosa [22]) was “<=0.5 hr”, the MIC (Pseudomonas aeruginosa [23]) was 8 µg/mL and the Time (Pseudomonas aeruginosa [24]) was “<=0.5 hr”. The Time (Pseudomonas aeruginosa [25]) was “<=0.5 hr”, the Time (Pseudomonas aeruginosa [26]) was “<=0.5 hr” and the MIC50 (Pseudomonas aeruginosa [27]) was 4 µg/mL. The Time (Pseudomonas aeruginosa [28]) was “<=0.5 hr”, the MIC50 (Staphylococcus aureus) was 4 µg/mL and the MIC90 (Staphylococcus aureus) was 32 µg/mL.
Compound `NC[C@H]1O[C@H](O[C@H]2[C@H](O)[C@@H](O[C@H]3O[C@H](CO)[C@@H](O)[C@H](N)[C@H]3O)[C@H](N)C[C@@H]2N)[C@H](N)C[C@@H]1O` [TOBRAMYCIN] has a Time (Pseudomonas aeruginosa [1]) of 4 h, an MIC50 (Burkholderia cepacia) greater than 32 µg/mL and an MIC90 (Burkholderia cepacia) greater than 32 µg/mL. It also gave a Time (Pseudomonas aeruginosa [2]) of 4 h, an MIC (Pseudomonas aeruginosa [3]) of 0.25 µg/mL (≈ 0.535 µM) and an MIC (Pseudomonas aeruginosa [4]) of 1 µg/mL (≈ 2.14 µM). The MIC (Pseudomonas aeruginosa [5]) was 1 µg/mL (≈ 2.14 µM), the Time (Pseudomonas aeruginosa [6]) was “<=0.5 hr” and the Time (Pseudomonas aeruginosa [7]) was “<=0.5 hr”. The MIC (Pseudomonas aeruginosa [8]) was 0.25 µg/mL (≈ 0.535 µM), the MIC (Pseudomonas aeruginosa [9]) was greater than 32 µg/mL and the MIC90 (Pseudomonas aeruginosa [10]) was 32 µg/mL (≈ 68.4 µM). For the same compound, the Time (Pseudomonas aeruginosa [11]) was 2 h, the MIC (Pseudomonas aeruginosa [12]) was 8 µg/mL (≈ 17.1 µM) and the MIC (Pseudomonas aeruginosa [29]) was 0.25 µg/mL (≈ 0.535 µM). The Time (Pseudomonas aeruginosa [13]) was 4 h, the MIC (Pseudomonas aeruginosa [14]) was 0.5 µg/mL (≈ 1.07 µM) and the Time (Pseudomonas aeruginosa [15]) was “<=0.5 hr”. The Time (Pseudomonas aeruginosa [16]) was “<=0.5 hr”, the Time (Pseudomonas aeruginosa [17]) was “<=0.5 hr” and the Time (Pseudomonas aeruginosa [18]) was 1 h. The BBC (Pseudomonas aeruginosa [19]) was 1 µg/mL, the Time (Pseudomonas aeruginosa [20]) was 8 h and the Time (Pseudomonas aeruginosa [21]) was 1 h. The Time (Pseudomonas aeruginosa [22]) was 4 h, the MIC (Pseudomonas aeruginosa [23]) was 32 µg/mL (≈ 68.4 µM) and the Time (Pseudomonas aeruginosa [24]) was 1 h. The Time (Pseudomonas aeruginosa [25]) was “<=0.5 hr”, the Time (Pseudomonas aeruginosa [26]) was “<=0.5 hr” and the MIC50 (Pseudomonas aeruginosa [27]) was 2 µg/mL (≈ 4.28 µM). The Time (Pseudomonas aeruginosa [28]) was 4 h, the MIC50 (Staphylococcus aureus) was 128 µg/mL (≈ 274 µM) and the MIC90 (Staphylococcus aureus) was greater than 128 µg/mL.
